Source: PubChem BioAssay (several laboratories)
NPY-Y1 antag – antagonists of human neuropeptide Y receptor Y1; P25929; HEK293-CNG Y1 cells, membrane potential fluorescence; NPY at EC95, then isoproterenol; inhibition, % at 3.6 µM; actives 1% (n = 200,000); AID 1040;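 active = inhibition above the campaign mean inhibition of all tested compounds plus 3 SD, cut at about 20% in these data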;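 also: 0% = DMSO wells given NPY plus isoproterenol and 100% = isoproterenol alone without NPY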
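Material: Y1- and CNG-channel-expressing HEK293 cells / Probe or stimulus: NPY 25 nM then isoproterenol 1 µM plus Ro 20-1724 25 µM / Doses: 3.6 µM single dose, DMSO 0.4% / Schedule: compound incubation 1 h at room temperature, readout 45 min post-stimulation / Signal: membrane potential fluorescence / Benchmarks: isoproterenol-only wells as full block versus NPY-plus-isoproterenol wells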
NPY-Y2 antag – antagonists of human neuropeptide Y receptor Y2 | NPY-Y2 expressing cells, antagonist mode | inhibition, % at 2.7 µM | actives 0.99% (n = 140,000) | AID 793; in the data active = inhibition above about 17%;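 also: 0% = vehicle with agonist challenge and 100% = reference antagonist with challenge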
Target sequence (P49146 whole entry, looked up): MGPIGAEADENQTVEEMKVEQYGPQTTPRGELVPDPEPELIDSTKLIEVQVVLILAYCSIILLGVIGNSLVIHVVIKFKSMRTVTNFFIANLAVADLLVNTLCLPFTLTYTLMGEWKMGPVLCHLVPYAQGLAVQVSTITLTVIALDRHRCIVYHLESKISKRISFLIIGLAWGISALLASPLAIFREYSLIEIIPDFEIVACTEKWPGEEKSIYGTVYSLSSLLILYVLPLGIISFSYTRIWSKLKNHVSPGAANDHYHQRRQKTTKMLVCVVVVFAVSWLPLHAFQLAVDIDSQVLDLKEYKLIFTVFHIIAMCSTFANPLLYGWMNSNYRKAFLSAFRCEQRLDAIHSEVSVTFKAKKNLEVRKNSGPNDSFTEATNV
NPY1 pot ag – potentiates or activates human NPY-Y1 receptor; activation, % at 3.6 µM; AID 1304; P25929; NPY-Y1 expressing cells, potentiator/agonist activation; actives 0.37% (n = 220,000); in the data active = activation above about 33%, passing the limit was not always enough;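 also: cells stimulated with NPY at EC10 then isoproterenol at EC100; 0% = low agonist plus stimulus and 100% = saturating agonist plus stimulus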
NPY-Y2 PAM-ag – potentiators or agonists of human neuropeptide Y receptor Y2; P49146; cells expressing NPY-Y2, potentiator/agonist read-out; activation, % at 3.6 µM; actives 0.45% (n = 220,000); AID 1359; in the data active = activation above about 27%;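 also: cells stimulated with NPY near EC25 plus isoproterenol at EC100; 0% = vehicle plus submaximal agonist and 100% = vehicle plus saturating agonist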
RAM network inh – blocks the yeast RAM network; S. cerevisiae dse1pr::URA3 reporter, 5-FOA growth OD615, 2 d; analog-sensitive cbk1-as2 kinase mutant strain; inhibition, % at 50 µM; actives 1.8% (n = 190,000); AID 868;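 active = inhibition above a set limit, 3 SD over mean compound inhibition, cut at about 8.4% in these data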;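 also: 0% = DMSO-only wells with no growth and 100% = 10 µM 1-NA-PP1 full growth; inhibition rescues growth on 5-FOA so higher OD means more RAM inhibition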
Insulin prom inh – TRM-6 insulin promoter activity inhibition | TRM-6 cells, insulin promoter-eGFP reporter, imaging; reporter expression induced with tamoxifen | inhibition, % at 2 µM | actives 0.9% (n = 130,000) | AID 1273;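 active = inhibition above the mean plus 3 SD, with well images judged a real hit on visual review, cut at about 60% in these data, passing the limit was not always enough; inconclusive = inhibition over the cutoff but images rejected on review; inactive = inhibition not above the cutoff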
RAM efflux-def – restores 5-FOA growth of efflux-deficient yeast; max inhibition, %; AID 1305; shares compounds with RAM network inh; S. cerevisiae efflux-deficient reporter strain, 5-FOA growth OD615, 2 days; 1,200 tested, under 10 active; call rule not given here;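 also: plate controls were vehicle for no effect and reference inhibitor for full effect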
Numbers without * were called inactive; u = inconclusive; x = no result shown. The list is not random: actives were taken first. Their share in the collection is about 3.8%.

SMILES	NPY-Y1 antag	NPY-Y2 antag	NPY1 pot ag	NPY-Y2 PAM-ag	RAM network inh	Insulin prom inh	RAM efflux-def
COc1ccc2cc3cc(C(=O)NCCN4CCN(c5ccccc5F)CC4)oc3nc2c1	5	5	-4	-15	0	22	x
CSc1ccccc1Nc1ncnc(N)n1	x	x	-5	-5	x	x	x
CC(SCC(=O)O)c1nc2ccccc2[nH]1 (stereo not given)	x	x	15	2	x	x	x
CCOC(=O)C(C)Sc1nc(-c2cccs2)ccc1C#N (stereo not given)	11	11	-11	-8	13*	x	2
C=CCn1c(SCc2csc(C)n2)nc2sc3c(c2c1=O)CCCCC3	4	5	-30	-20	17*	34	3
CCCCC(CCC(=O)O)(C(=O)OCC)c1csc(Nc2ccc(C)cc2)n1 (stereo not given)	7	x	5	-9	4	53	x
Cc1ccccc1NC(=S)NCCC(c1ccccc1)c1ccccc1	2	3	-9	-12	12*	x	3
Cc1ccc(S(=O)(=O)N(CC(=O)Nc2ccccc2C(=O)O)c2cccc(Cl)c2C)cc1	-2	2	25	15	14*	0	4
COc1ccc(C2NC(=O)NC(C)=C2C(=O)Nc2cc(C)ccc2C)cc1OC (stereo not given)	-3	1	-4	3	12*	12	4
COc1cc(C2NC(=O)NC3=C2C(=O)OC3)cc(OC)c1OC (stereo not given)	x	x	16	9	x	x	x
COc1ccc(OCC(O)Cn2c(=N)n(CCN3CCOCC3)c3ccccc32)cc1 (stereo not given)	9	2	-3	-4	0	-64	x
COc1ccc(NS(=O)(=O)c2csc(C(=O)Nc3ccccc3)c2)cc1	-8	x	26	18	3	11	x
O=C(CN1N=C(c2ccccc2)CCC1=O)NCc1cccs1	1	x	-6	-2	1	-36	x
Cc1nnc(SC(C)C(=O)Nc2nccs2)s1 (stereo not given)	-2	x	-2	-13	2	33	x
COc1cccc(C(=O)NN2c3ccccc3CCc3ccccc32)c1	6	0	-7	5	13*	-12	2
Cc1ccc(Oc2ccc(NC(=O)CCC(=O)OCC(=O)c3cccs3)cc2)cc1C	1	4	-3	5	13*	8	3
COc1cc(NS(=O)(=O)c2ccc(NC(C)=O)cc2)nc(OC)n1	2	1	-22	-8	2	-25	x
COc1ccc(CCNC(=O)/C=C/c2ccc(OC)c(S(=O)(=O)N3CCOCC3)c2)cc1	x	x	8	-23	x	x	x
CC(Oc1ccc(-c2ccccc2)c(F)c1)c1ccn(S(=O)(=O)c2ccc(Br)cc2)n1 (stereo not given)	3	1	-6	-22	12*	-17	3
COc1ccc2c(c1)nc(NCCCO)n2Cc1ccccc1	x	x	28	3	x	x	x
CCOC(=O)C1=C(Cc2ccc(OC)cc2)C(=O)c2ccccc2C1=O	2	7	0	5	12*	29	3
Cc1nn(-c2ccccc2)nc1-c1nnc(-c2ccc(C(F)(F)F)cc2)o1	x	x	-25	11	x	x	x
Cc1ccc(C(=O)Nc2ccc(C(=O)O)cc2)cc1S(=O)(=O)NCc1ccccc1	4	x	-2	1	13*	20	3
C=CCN(c1ccccc1Cl)S(=O)(=O)c1cccc(C(=O)NCCc2ccc(OC)cc2)c1	6	5	-17	-11	14*	x	4
CCCCCCNC(=O)c1cc(-c2ccco2)nc2ccccc12	57*	66*	-149	-123	13*	65	2
SMILES	NPY-Y1 antag	NPY-Y2 antag	NPY1 pot ag	NPY-Y2 PAM-ag	RAM network inh	Insulin prom inh	RAM efflux-def
Cc1noc(NS(=O)(=O)c2ccc(N/C=C\C(=O)c3cccs3)cc2)c1C	2	x	-3	-12	12*	22	6
Cc1ccc(C(=O)CC(=O)c2ccc(C(C)(C)C)cc2)cc1	9	x	7	-7	20*	x	8
Cc1cc([N+](=O)[O-])nn1CCC(=O)Nc1nccs1	3	x	4	3	0	27	x
COc1ccccc1-c1ccc(SCc2ccc([N+](=O)[O-])cc2)nn1	4	x	-6	4	14*	20	3
O=C(CSCc1ccc(Cl)cc1)Nc1cccc(C(=O)Nc2ccccc2C(=O)O)c1	6	2	-11	-16	14*	u	1
CCOc1ccc(-c2nnc3ccc(SCc4ccc(C(=O)OC)o4)nn23)cc1	4	2	-9	0	12*	x	1
N=C1C(c2nc(-c3ccc(Br)cc3)cs2)=C(O)CN1NC(=O)c1ccc([N+](=O)[O-])cc1	-3	x	0	7	3	-18	x
CC(NCC(c1ccco1)N1CCCCC1)C(=O)NC1CCCC1 (stereo not given)	4	x	-21	-3	1	x	x
CCc1cc2c(=O)n(Cc3ccco3)c(SCc3c(C)noc3C)nc2s1	4	9	-10	-24	13*	x	7
COc1ccc(N2CC(NC(=O)N3CCN(c4ccccc4)CC3)CC2=O)cc1 (stereo not given)	-4	x	-11	-7	2	x	x
COCCNS(=O)(=O)c1cc(C)c(C)cc1C	3	3	-9	-1	2	-29	x
Cc1ccc(-c2cn(S(=O)(=O)c3cccc4nsnc34)nc2N)cc1	-2	5	-5	-17	3	-25	x
COCC(C)n1c(SCc2ccc(OC)c(F)c2)nc2ccccc2c1=O (stereo not given)	17	x	-4	-25	14*	-91	2
Cc1cc(C)nc(N2N=C(C(C)(C)C)CC2=O)n1	-1	3	-8	-6	-1	-52	x
COC(=O)CCSc1cc([N+](=O)[O-])cc2c1c(C1OCCO1)nn2-c1ccccc1	-1	6	2	2	14*	0	2
COc1ccc(/C=N/NC(=O)c2cccc(Br)c2)cc1COc1ccccn1	x	x	4	-19	x	x	x
Cc1nnc(SCC(=O)NCc2ccc3c(c2)OCO3)s1	-2	7	2	-2	1	19	x
O=C(O)C(Cc1ccccc1)N1C(=O)/C(=C/c2cccs2)SC1=S (stereo not given)	19	x	-18	-2	15*	x	2
Cn1cccc1C(=O)OCc1cc(Cl)cc2c1OCOC2	13	10	-16	9	12*	x	4
Cc1nc(C)c(C(=O)Nc2ccccc2)s1	-3	6	-25	-6	0	-10	x
CC(=O)c1ccc(NC(=O)C(C)n2c3ccccc3c3nc(=O)cc(C)n32)cc1 (stereo not given)	x	x	-9	2	x	x	x
COCCOC(=O)c1c(C)oc2ccc(NS(=O)(=O)c3ccccc3)cc12	0	5	-3	-13	3	x	x
Cc1nc2ccccc2c(=O)n1NC(=O)c1ccco1	8	6	-14	-11	-1	-62	x
